Data as given in ChEMBL document CHEMBL4396895, “Identification and Optimization of Novel Cathepsin C Inhibitors Derived from EGFR Inhibitors” (J Med Chem, 2019).

Experiments:
[1] = tested on: Mus musculus; test: In vivo inhibition of CatC in C57BL/6 mouse blood at 20 mg/kg, po single dose using Gly-Phe-AFC as substrate measured 15 mins post dose for up to 90 mins by fluorescence assay relative to control; settings: C57BL/6, Blood
[2] = target: Cytochrome P450 2C9 (Homo sapiens, UniProt P11712); test: Inhibition of CYP2C9 (unknown origin); type: ADME
Outline: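 Tested against recombinant human cytochrome P450 isoforms 1A2, 2D6, 3A4, 2C9 and 2C19.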

[3] = Intrinsic clearance in rat liver microsomes assessed per mg protein measured after 60 mins in presence of NADPH by LC-MS/MS analysis; type: ADME, Microsome; settings: read-out: CLH
[4] = AUC infinity in C57BL/6 mouse at 10 mg/kg, ip by LC-MS/MS analysis; type: ADME, organism-based; set-up: dose 10 mg/kg, route intraperitoneal, time infinity; settings: in vivo
Outline: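 Male C57BL/6 mice (n = 3) were dosed with a single IV dose of 2 mg/kg or an IP or PO dose of 10 mg/kg. Vehicle: 0.5% Methocel and 0.1% Tween-80 in citrate buffer, pH 3. Blood was drawn by eye puncture at several time points and analysed by LC-MS/MS. Parameters came from noncompartmental analysis of individual animals and are reported as means.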

Cytochrome P450 2C9, sequence (P11712 whole entry, canonical isoform): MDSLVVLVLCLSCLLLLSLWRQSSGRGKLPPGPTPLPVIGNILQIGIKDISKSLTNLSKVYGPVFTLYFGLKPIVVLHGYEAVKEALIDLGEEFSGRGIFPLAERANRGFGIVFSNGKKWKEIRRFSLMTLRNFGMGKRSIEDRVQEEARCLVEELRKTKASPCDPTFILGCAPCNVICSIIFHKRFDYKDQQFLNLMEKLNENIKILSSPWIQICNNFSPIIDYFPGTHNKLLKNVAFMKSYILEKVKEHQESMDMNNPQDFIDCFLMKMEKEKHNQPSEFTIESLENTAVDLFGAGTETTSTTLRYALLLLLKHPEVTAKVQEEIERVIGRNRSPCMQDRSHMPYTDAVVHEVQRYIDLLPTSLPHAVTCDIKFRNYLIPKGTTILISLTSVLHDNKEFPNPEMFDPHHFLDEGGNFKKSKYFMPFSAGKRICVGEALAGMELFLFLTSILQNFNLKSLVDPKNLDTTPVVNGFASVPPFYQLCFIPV

## C=CC(=O)Nc1cc(Oc2nc(Nc3ccc(N4CCN(C)CC4)cc3OC)ccc2N2CCCCC2)ccc1C
[1]
  inhibition in vivo at 20 mg/kg: 75%
[2]
  IC50: > 10 µM
[3]
  microsomal CLint: 6.3 µL/min/mg
[4]
  AUC(0-inf): 1240 ng·h/mL
